Measurements taken from ChEMBL document CHEMBL1134528, “Heterocycle-containing retinoids. Discovery of a novel isoxazole arotinoid possessing potent apoptotic activity in multidrug and drug-induced apoptosis-resistant cells” (J Med Chem, 2001).

Tests used:
HL-60 [1] = assay: In vitro inhibition of HL60 cell proliferation; type: functional, cell-based; conditions: Homo sapiens
SW 962 [2] = assay: Potency against beta RARE transactivation in SW962 cells; type: functional, Homo sapiens
Outline: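 Stably transfected SW962 RARE-tk-CAT reporter line treated 24 h with 10^-9 to 10^-5 M compound in DMSO, DMSO vehicle control; CAT protein by ELISA normalised to extract protein, triplicate treatments averaged to give fold RARE induction; EC50, the concentration for half-maximal activation, read from dose–response curves.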

SW 962 [3] = assay: (§1) Percentage efficacy for Beta RARE transactivation in SW962 cells; type: functional, Homo sapiens; set-up: concentration or dose not given beside the values
Outline: (§2)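 SW962 vulvar carcinoma cells (L15 medium, 10% FBS with <8 nM vitamin A) stably carrying RARE-tk-CAT reporter with endogenous receptors, treated 24 h in DMSO; CAT measured by ELISA, normalised to protein, triplicates; fold induction vs DMSO control. Efficacy = fold induction at highest concentration (10 µM) divided by that of 10 µM 9-cis-RA, ×100.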

HL-60 [4] = assay: Effect on monocyte associated antigen CD14 expression in differentiating HL-60 cells; type: functional, Homo sapiens
Outline: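 HL60 cells (2 × 10^5) exposed to each retinoid for 6 days; differentiation scored by May Grunwald-Giemsa-stained cytospin morphology and two-colour direct immunofluorescence flow cytometry with FITC anti-human CD14 and PE anti-human CD11c mouse monoclonals, isotype antibodies as negative controls; value is % antigen-positive cells. Growth in RPMI 1640, 10% FCS, 37 °C, 5% CO2.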

HL-60 [5] = assay: In vitro apoptotic activity in HL60 cells; type: functional, cell-based; conditions: Homo sapiens
Outline: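 HL60 cells (2 × 10^5 per well, RPMI 1640 + 10% FCS) given increasing drug concentrations for 48 h; apoptosis scored morphologically under fluorescence microscopy after acridine orange/ethidium bromide labelling (chromatin condensation, apoptotic bodies), also by propidium iodide hypotonic-citrate flow cytometry as pre-G0G1 events; AC50 = concentration giving apoptosis in 50% of cells.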

HL-60 [6] = assay: Inhibition of retinoic acid resistant HL60R cell proliferation; type: functional, cell-based; conditions: Homo sapiens
Outline: (§3)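 Cells at 2 × 10^5 per well in 1 mL complete medium were exposed to increasing concentrations of each drug for 48 h. Viable cells were counted on a hemocytometer with trypan blue exclusion and expressed as percent of control proliferation. IC50 is the concentration giving 50% growth inhibition.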

HL-60 [7] = assay: Apoptotic activity in retinoic acid resistant HL60R cells; type: functional, cell-based; conditions: Homo sapiens
Outline: (§4)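 Cells were exposed to increasing drug concentrations for 48 h. Apoptosis was scored by fluorescence microscopy after acridine orange/ethidium bromide staining, with chromatin condensation and apoptotic bodies marking apoptotic cells and uniform ethidium staining marking necrosis. AC50 is the concentration inducing apoptosis in 50% of cells.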

HuT78 [8] = assay: Apoptotic activity in retinoic acid resistant HUT78 cell lines; type: functional, cell-based; conditions: Homo sapiens; outline: as §4
HuT78 [9] = assay: Inhibition of retinoic acid resistant HUT78 cell proliferation; type: functional, cell-based; conditions: Homo sapiens; outline: as §3
K562 [10] = assay: Apoptotic activity in retinoic acid resistant K562 cells; type: functional, cell-based; conditions: Homo sapiens; outline: as §4
K562 [11] = assay: Inhibition of retinoic acid resistant K562 cell proliferation; type: functional, cell-based; conditions: Homo sapiens; outline: as §3
SW 962 [12] = assay: as §1; type: functional, Homo sapiens; outline: as §2

Row | IC50 (HL-60 [1]) | Structure (SMILES) | Potency (SW 962 [2]) | Efficacy (SW 962 [3]) | Activity (HL-60 [4]) | AC50 (HL-60 [5]) | further results
1 | 68 µM | CC1(C)CCC(C)(C)c2cc(C3=NOC(c4ccc(C(=O)O)cc4)C3)ccc21 (configuration not stated) | 2.86 µM | 46.5% | 42.8% | > 100 µM | 
2 | 75 µM | CC1(C)CCC(C)(C)c2cc(C3CC(c4ccc(C(=O)O)cc4)=NO3)ccc21 (configuration not stated) | 0.961 µM | 26.3% | 32.5% | > 100 µM | 
3 | 40 µM | CC1(C)CCC(C)(C)c2cc(CNc3ccc(C(=O)O)cc3)ccc21 | 0.671 µM | 64.5% |  | 70 µM | 
4 | 49 µM | CC1(C)CCC(C)(C)c2cc(CNc3ccccc3C(=O)O)ccc21 |  |  |  | 88 µM | 
5 | > 100 µM | CC1(C)CCC(C)(C)c2cc(COc3ccc(C(=O)O)cc3)ccc21 |  |  |  | > 100 µM | 
6 | 60 µM | CC1(C)CCC(C)(C)c2cc(CNc3cccc(C(=O)O)c3)ccc21 |  |  |  | 99 µM | 
7 | 58 µM | CN(Cc1ccc2c(c1)C(C)(C)CCC2(C)C)c1ccc(C(=O)O)cc1 |  |  |  | 95 µM | 
8 |  | CC1=C(/C=C/C(C)=C\C=C\C(C)=C\C(=O)O)C(C)(C)CCC1 [ALITRETINOIN] | 0.0169 µM |  |  |  | Efficacy (SW 962 [12]): 100%
9 | 18 µM | CC1=C(/C=C/C(C)=C/C=C/C(C)=C/C(=O)O)C(C)(C)CCC1 [TRETINOIN] |  |  | 0% | > 100 µM | 

Row | Structure (SMILES) | IC50 (HL-60 [1]) | Potency (SW 962 [2]) | Efficacy (SW 962 [3]) | Activity (HL-60 [4]) | AC50 (HL-60 [5]) | further results
10 | CC1(C)CCC(C)(C)c2cc(-c3cc(-c4ccc(C(=O)O)cc4)no3)ccc21 | 1 µM | 10 µM | 97.6% |  | 5 µM | IC50 (HL-60 [6]): 1.4 µM; AC50 (HL-60 [7]): 4.2 µM; AC50 (HuT78 [8]): 1.5 µM; IC50 (HuT78 [9]): 0.8 µM; AC50 (K562 [10]): 4.8 µM; IC50 (K562 [11]): 2.3 µM
11 | CC1(C)CCC(C)(C)c2cc(-c3cc(-c4ccc(C(=O)O)cc4)on3)ccc21 | 80 µM | 0.129 µM | 48% | 38.6% | > 100 µM | 
